High-throughput results deposited in PubChem by several laboratories.
BAP1 block: inhibitors of human BAP1 deubiquitinase; recombinant BAP1, Ub-AMC hydrolysis fluorescence kinetic; hits give low values; calls only at 20 µM; AID 436; actives 0.48% (n = 72,000);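 active means activity remaining at or below 50% of control, provided the compound also passes the data quality filters; inactive means the rest, including low values that fail the filters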
M1 agonist: activates the M1 muscarinic receptor. CHO-M1 cells, Fluo-4 calcium fluorescence, agonist mode; hits give high values. actives 3% (n = 64,000). AID 626. B-score at 10 µM;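 active means fluorescence rise, raw or as B-score row- and column-corrected plate score, outside the 99.7% band of its plate's samples, either direction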
M1 antagonist: M1 muscarinic receptor (rat) antagonism; CHO-M1 cells, Fluo-4 calcium, ACh EC80 antagonist mode; hits give low values; B-score at 10 µM; actives 3.4% (n = 64,000);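 active means calcium fluorescence response, raw or row-and-column corrected B-score, differing from the plate sample mean either way at a set confidence level, mostly lower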
Target sequence (P08482 whole entry, looked up): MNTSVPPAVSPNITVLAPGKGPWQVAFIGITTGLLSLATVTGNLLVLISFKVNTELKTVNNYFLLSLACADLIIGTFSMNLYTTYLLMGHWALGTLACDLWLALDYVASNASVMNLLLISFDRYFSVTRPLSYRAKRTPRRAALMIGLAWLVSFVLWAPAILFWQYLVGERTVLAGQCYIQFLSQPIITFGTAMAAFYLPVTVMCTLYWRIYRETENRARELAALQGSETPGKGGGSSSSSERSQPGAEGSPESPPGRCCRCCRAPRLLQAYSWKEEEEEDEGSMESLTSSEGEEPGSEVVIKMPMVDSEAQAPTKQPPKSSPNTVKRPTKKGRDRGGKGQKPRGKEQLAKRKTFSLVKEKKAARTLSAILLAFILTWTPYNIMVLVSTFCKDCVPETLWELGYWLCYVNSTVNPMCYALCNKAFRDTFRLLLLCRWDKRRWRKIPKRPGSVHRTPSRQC
JNK3 blocker: JNK3 (human) kinase inhibition; P53779; purified JNK3 kinase activity, HTS; actives 0.61% (n = 60,000); inhibition, % at 8 µM; AID 746; in the data active means inhibition above about 17%
HEK293 NFkB inh: inhibitors of the PMA/ionomycin-induced NF-kB reporter in HEK293 cells; HEK-293 NF-kB luciferase reporter, luminescence; inhibition, % at 3 µM; actives 0.21% (n = 62,000);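 active means inhibition above the mean of all tested compounds plus 3 SD, cut at about 40% in these data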
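Signal: luciferase luminescence; Material: HEK-293 cells with stable firefly luciferase reporter driven by four HIV NF-kB elements; Probe or stimulus: PMA with ionomycin; Replication: tested once; Times: 1 h compound pretreatment, then 16 h stimulation at 37 °C, 5% CO2; Benchmarks: DMSO and 10 µM reference inhibitor; Evaluation: per-plate % inhibition versus controls.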
Her2 expr inh: lowers expression of human Her2 kinase; SKBR-3 HER2 protein level, AlphaScreen, 18-24 h; hits give low values; P04626; HER2 level % of control, % at 10 µM; actives 0.69% (n = 65,000);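 active means HER2 level under 5% of the carrier-only control; inconclusive means no clear call, values can overlap the other calls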;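 further: lower value means stronger loss of Her2 protein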
M1 ag confirm: confirmation of rat M1 muscarinic receptor agonists; fluorescence change (max-min) at 10 µM; AID 1488; shares compounds with M1 agonist; CHO-M1 cells, Fluo-4 calcium fluorescence, agonist mode; actives lie on both sides; actives 19% (n = 1,700);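 active means fluorescence change differs from the solvent-only DMSO control mean at a set confidence level in both duplicate runs; inconclusive means differs from solvent-only control mean in just one of two runs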;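 further: an EC20 dose of acetylcholine follows compound addition during the same imaging run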
M4 ag counter: activates rat M4 receptor in counter-screen for M1 agonists; actives 9% (n = 1,700); shares compounds with M1 agonist; AID 1741; CHO M4/Gqi5 cells, Fluo-4 calcium fluorescence, agonist mode; actives lie on both sides; fluorescence change (max-min) at 10 µM;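 active means fluorescence change differing from the plate's solvent-only control wells at 99.7% confidence in both duplicates, whether higher or lower; inconclusive means differs from solvent controls in only one of two duplicates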
Of the large screens only hits and unclear results are named; the others gave an inactive call (follow-up assays come after a bar, where shown). An excerpt weighted towards active compounds, which were near 6.6% of everything screened.

Cc1cc(C(=O)NCCCN2CCN(C3CCCCC3)CC2)n(-c2ccccc2)n1	M1 agonist 32 | M1 ag confirm inactive | M4 ag counter inconclusive
Cc1ccc2nc(-c3ccccn3)cc(C(=O)N3CCN(c4ncccn4)CC3)c2c1	M1 agonist 3.57 | M1 ag confirm inactive | M4 ag counter inactive
Cc1cc(Cl)ccc1OCC(=O)N1CCCCC1	M1 agonist 2.21 | M1 ag confirm inconclusive | M4 ag counter inactive
CCC(C)c1ccc(O)c(NC(=O)c2ncn[nH]2)c1 (configuration not stated)	M1 agonist 11.9 | M1 ag confirm -24 | M4 ag counter inactive
O=C(c1cn(-c2ccccc2)nc1-c1ccc(Cl)s1)N1CCOCC1	M1 agonist 7.71 | M1 ag confirm inactive | M4 ag counter inactive
CN(C)c1ccc(NC(=O)c2sc(SCC(=O)Nc3nccs3)nc2N)cc1	M1 agonist 7.09 (no result: HEK293 NFkB inh) | M1 ag confirm inactive | M4 ag counter inconclusive
Cc1cc(O)c2c(C)cc(=O)oc2c1	none (no result: M1 agonist, M1 antagonist, JNK3 blocker, HEK293 NFkB inh, Her2 expr inh)
O=C(C1CCCN(S(=O)(=O)c2cccc3nsnc23)C1)N1CCN(c2ccccn2)CC1 (configuration not stated)	M1 agonist 3.15 | M1 ag confirm inactive | M4 ag counter inactive
Cc1nn(-c2ccccc2)c2sc(C(=O)O)cc12	none (no result: JNK3 blocker)
Cn1nc(CC(=O)Nc2ccc3c(c2)OCCO3)c2ccccc2c1=O	M1 agonist 4.53 | M1 ag confirm inactive | M4 ag counter inactive
N#CC1=C(N)NC(SCC(=O)Nc2ccccc2)=C(C#N)C12CCCC2	M1 agonist 2.87 (no result: BAP1 block, JNK3 blocker, HEK293 NFkB inh) | M1 ag confirm inactive | M4 ag counter inactive
Cc1cc2n(n1)C(c1ccc(O)cc1)Nc1ccccc1-2 (configuration not stated)	none
O=C(OCC(=O)N1CCN(C(=O)c2ccco2)CC1)c1cc(-c2ccc(F)cc2)nc2ccccc12	M1 agonist 10.6 (not shown: BAP1 block) | M1 ag confirm 82.2 | M4 ag counter inactive
Cc1cccc(Oc2cc(NC(=O)c3cccc(Cl)c3)cc([N+](=O)[O-])c2)c1	none (no result: M1 agonist, M1 antagonist, JNK3 blocker, HEK293 NFkB inh, Her2 expr inh)
COc1cc(C(=O)NCc2cn3ccsc3n2)cc(OC)c1OC	JNK3 blocker 23.7
N#Cc1c(NC(=O)c2cccs2)sc2c1CCCC2	none (no result: M1 agonist, M1 antagonist, JNK3 blocker, HEK293 NFkB inh, Her2 expr inh)
CC(C)(C)OC(=O)N[C@@H](Cc1ccccc1)c1nnc(S(=O)(=O)Cc2ccccc2)o1	M1 agonist 20.7 | M1 ag confirm inactive | M4 ag counter inactive
COc1cc(OC)c(-c2nnc(-c3ccc(OC)c(OC)c3OC)o2)cc1OC	M1 agonist 4.47 (not shown: BAP1 block) | M1 ag confirm -29.9 | M4 ag counter inactive
COc1ccccc1N1CCN(C(c2cc3ccc(C)cc3[nH]c2=O)c2nnnn2C2CCCC2)CC1 (configuration not stated)	M1 agonist -2.5 | M1 ag confirm inconclusive | M4 ag counter inactive
N#Cc1c2c(c(NCc3ccccc3)n3c1nc1ccccc13)CCC2	none (no result: M1 agonist, M1 antagonist, JNK3 blocker, HEK293 NFkB inh, Her2 expr inh)
O=C(CCn1cnc2ccccc2c1=O)Nc1ccc2c(c1)OCCO2	none
Nc1ccc(C(=O)OCc2nc3ccccc3[nH]2)cc1	none
CC1=C(C(=O)OCCSc2ccccc2)C(c2ccc3c(c2)OCO3)NC(=O)N1 (configuration not stated)	none (no result: M1 agonist, M1 antagonist, JNK3 blocker, HEK293 NFkB inh, Her2 expr inh)
CCOC(=O)N1CCN(C(=O)c2ccc3nc(SCc4ccc(F)cc4)n(C)c3c2)CC1	M1 agonist 4.02, M1 antagonist -2.78 | M1 ag confirm inconclusive | M4 ag counter inactive
CCOC(=O)c1c(-c2ccc(C)cc2)csc1NC(=O)c1ccc(C)cc1	none (no result: M1 agonist, M1 antagonist, JNK3 blocker, HEK293 NFkB inh, Her2 expr inh)
CCOCCOC(=O)C1=C(C)NC(=O)NC1c1ccc(OCC)cc1 (configuration not stated)	none (no result: M1 agonist, M1 antagonist, JNK3 blocker, HEK293 NFkB inh, Her2 expr inh)
Cc1cc(C)c2c(=O)n(CC(=O)N3CCC(Cc4ccccc4)CC3)sc2n1	none
O=C(c1cc2nc(-c3cccs3)cc(C(F)(F)F)n2n1)N1CCN(c2ccccc2)CC1	none (no result: M1 agonist, M1 antagonist, JNK3 blocker, HEK293 NFkB inh, Her2 expr inh)
COc1cc([N+](=O)[O-])ccc1CC#N	none (no result: M1 agonist, M1 antagonist, JNK3 blocker, HEK293 NFkB inh, Her2 expr inh)
COc1ccc(C2C(C#N)=C(N)OC3=C2C(=O)CC(C)C3)c(OC)c1OC (configuration not stated)	none
COc1ccc(N2CCN(Cc3cc(=O)oc4ccc(Cl)cc34)CC2)cc1	none
COC(=O)CSc1nnc(-c2ccncc2)n1N	M1 agonist 4.49 (no result: BAP1 block, JNK3 blocker) | M1 ag confirm inconclusive | M4 ag counter inactive
CCOC(=O)C1CCCN(CC(=O)NC2CC2)C1 (configuration not stated)	none
COc1cc2c(cc1OC)C1=C(C#N)CN(C3CCCCC3)CN1CC2	M1 agonist 5.14 | M1 ag confirm inactive | M4 ag counter inactive
CCCCCCc1cc2cc(-c3nnc(-c4ccccc4O)o3)c(=O)oc2cc1O	M1 agonist 317, M1 antagonist 3.33 (not shown: BAP1 block, HEK293 NFkB inh) | M1 ag confirm 781 | M4 ag counter 843
CN1CCN(c2ncnc3c2cnn3-c2ccc(Cl)cc2)CC1	M1 agonist 2.9 (no result: Her2 expr inh) | M1 ag confirm inconclusive | M4 ag counter inactive
O=C(CSc1nnc(COc2ccccc2)o1)N1CCN(c2ccccc2)CC1	none
O=C1c2ccccc2CC1Sc1nnc(-c2ccccn2)o1 (configuration not stated)	none
O=C1CC(=O)N(Cc2ccco2)C(=O)N1	M1 agonist 3.01 | M1 ag confirm inconclusive | M4 ag counter inactive
Cc1cc(-c2ccccc2)n(-c2ccc(C(=O)N3CCN(c4ncccn4)CC3)cc2)n1	M1 agonist 9.15 | M1 ag confirm inconclusive | M4 ag counter inconclusive
CCC1CCCCN1S(=O)(=O)c1ccc(S(=O)(=O)N(Cc2cccs2)C2CC2)cc1 (configuration not stated)	M1 agonist 9.7, M1 antagonist -1.9 | M1 ag confirm -31.3 | M4 ag counter -71.9
Cc1c(NC(=O)c2ccccc2I)cccc1-c1nc2ncccc2o1	none (no result: M1 agonist, M1 antagonist, JNK3 blocker, HEK293 NFkB inh, Her2 expr inh)
COc1cccc(C(=O)NCc2cn3ccsc3n2)c1	none
O=[n+]1c2c(n([O-])c3cc(F)ccc31)CCCC2	none
CCN(C1CCCCC1)S(=O)(=O)c1ccc(S(=O)(=O)NCc2ccncc2)cc1	M1 agonist 3.75, M1 antagonist -2.2 | M1 ag confirm inactive | M4 ag counter inactive
